“And” between values parts separate entries of the source, which are not always exact repeats. Equal entries are not always repeated.
How the values were obtained:
[1] = Solubility in aqueous buffers; type: physicochemical; conditions: dissolved in DMSO to 135 μM for MST
HCT116 cells [2] = assay: Cell viability; type: cell-based, human; conditions: claudin-1 deficient HCT116 cells; 72 hours
Method in brief: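 Cells maintained in RPMI plus 10% FBS. Viability read with PrestoBlue reagent per kit protocol after 72 h exposure to test compound.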

[3] = test system: trypsinized human claudin-1; assay: Microscale thermophoresis; type: binding; conditions: 25 °C, at concentrations shown to bind wild-type claudin-1
Method in brief: (§1)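 Microscale thermophoresis at 25 °C with 1 μM Cy3-labeled, detergent-purified claudin (human claudin-19, mouse claudin-4 or trypsinized human claudin-1) in HEPES pH 7.4/100 mM NaCl buffer. Test compound dissolved in DMSO and titrated from 135 μM to 4.1 nM. Affinity derived from duplicate acquisitions.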

HCT116 cells [4] = assay: Anoikis-induced apoptosis assay; type: cell-based, human; conditions: claudin-1 deficient HCT116
SW620^1C cells = assay: Anoikis-induced apoptosis assay; type: cell-based, human; conditions: claudin-1 knockdown SW620^1C
Method in brief: (§2)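 Anoikis induced by plating cells on poly-HEMA-coated culture plates. Apoptosis quantified with a cell death detection ELISA. Parental lines were cultured in RPMI with 10% FBS. Claudin-1-overexpressing SW480 and claudin-1-knockdown SW620 derivatives were used.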

mouse claudin-4 = molecular target: T1, mouse claudin-4 (Mus musculus, UniProt O35054); assay: Microscale thermophoresis; type: binding; conditions: 25 °C, duplicate acquisitions
T1 sequence (O35054 1-210): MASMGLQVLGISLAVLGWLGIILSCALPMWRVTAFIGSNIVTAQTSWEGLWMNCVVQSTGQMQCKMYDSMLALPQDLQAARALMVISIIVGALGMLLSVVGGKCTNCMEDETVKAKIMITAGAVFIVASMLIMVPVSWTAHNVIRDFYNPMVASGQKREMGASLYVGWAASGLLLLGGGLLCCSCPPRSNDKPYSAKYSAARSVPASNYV
Method in brief: as §1

[5] = Tissue bio-distribution in mice; type: in vivo; conditions: mouse, 5 mg/kg
[6] = Drug toxicity in xenograft mice; type: in vivo
Method in brief: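 Body weight recorded during treatment. BUN determined colorimetrically in plasma and kidney tissue lysate by kit protocol. Mice sacrificed at day 25; AST activity measured in plasma and liver homogenate, followed up to 60 min at regular intervals. n=5 mice/group, means ± SEM.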

[7] = test system: SW480^cld1 xenograft tumor; assay: Subcutaneous xenograft tumor study; type: in vivo, athymic nude mice
Method in brief: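 Cells implanted subcutaneously in athymic nude mice, n = 5 per group, vehicle controls. For SW480cld1 with I-6, once-weekly dosing started 10 days after implantation, once tumors were palpable, for two weeks. Caliper volume over time, formula […]. Ki67 and cleaved PARP by IHC. Behavior and body weight monitored.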

[8] = test system: SW480^cld1, SW620 and HCT116 cells; assay: Screening of I-6 analogs by anoikis; type: cell-based, human; conditions: Suppl Fig3
Method in brief: as §2

[9] = Plasma pharmacokinetics in mice; type: in vivo; conditions: for AUC(0-t) / CL/F / Cmax / Tmax / Vd/F / half-life / AUC(0-inf): both, mouse, plasma, 5 mg/kg; for AUC(0-inf): AUC0−∞, mice
Method in brief: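 I-6 given as a single 1 mg/kg intravenous dose to C57BL6 mice (n=5), with serial blood sampling. PDS-0330 given at 5 mg/kg by oral gavage or IP, with ~100 μl blood drawn from the maxillary vein at 5, 15, 30 min and 1, 2, 4, 6, 8, 24 h. Plasma levels in ng/ml; non-compartmental parameters.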

SW620 cells [10] = assay: Anoikis-induced apoptosis assay; type: cell-based; conditions: claudin-1 overexpressed SW620
SW620 cells [11] = assay: Transwell matrigel invasion assay; type: cell-based, human; conditions: PDS-0330 25μM; P < 0.0001 vs control and 20A
SW620 xenograft tumor = assay: Subcutaneous xenograft tumor study; type: in vivo, athymic nude mice
SW480 cells = assay: Cell viability; type: cell-based, human; conditions: even at 25μM
human claudin-19 = molecular target: T2, human claudin-19 (Homo sapiens, UniProt Q8N6F1); assay: Microscale thermophoresis; type: binding; conditions: 25 °C, duplicate acquisitions
T2 sequence (Q8N6F1 1-224): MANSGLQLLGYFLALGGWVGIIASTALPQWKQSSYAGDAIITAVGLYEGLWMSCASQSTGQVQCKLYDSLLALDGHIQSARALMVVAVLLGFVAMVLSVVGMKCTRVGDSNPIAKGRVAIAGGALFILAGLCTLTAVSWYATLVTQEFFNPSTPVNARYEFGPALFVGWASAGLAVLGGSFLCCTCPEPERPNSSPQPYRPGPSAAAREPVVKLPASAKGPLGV
Method in brief: as §1

SW620 cells [12] = assay: Cell viability; type: cell-based, human
Method in brief: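 Claudin-1-overexpressing SW480cld1 and SW620 cells grown in RPMI with 10% FBS and exposed for 72 hours to a range of test compound concentrations. Viability measured by PrestoBlue reagent. EC50 calculated from the concentration–viability data.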

[13] = PDS-0330 5mg/Kg and 10mg/Kg vs vehicle

With `O=C(NC(=S)Nc1ccc(-c2nc3ccccc3o2)cc1)c1ccc2ccccc2c1` [PDS-0330, N-((4-(benzo[d]oxazol-2-yl)phenyl)carbamothioyl)-2-naphthamide] the “solubility in aqueous buffers” value [1] was “limited solubility”, the “effect on cell growth/survival” value (HCT116 cells [2]) was “no effect” and the “binding to trypsinized and labeled claudin-1” value [3] was “no detectable binding”. The resistance to anoikis (HCT116 cells [4]) was “not affecting”, the resistance to anoikis (SW620^1C cells) was “not affecting” and the Kd (mouse claudin-4) was 92.1 µM and ≥ 100 µM. For the same compound, the concentration at 2 h ([5]; both, liver, ip) was 277 ng/g, the concentration at 8 h ([5]; both, liver, ip) was 807 ng/g and the concentration at 2 h ([5]; both, liver, po) was 17 ng/g. For the same compound, the concentration at 8 h ([5]; both, liver, po) was 5.8 ng/g, the concentration at 24 h ([5]; both, liver, po) was 10.5 ng/g and the concentration at 24 h ([5]; both, lungs, ip) was 93.7 ng/g. It also gave a concentration at 24 h ([5]; both, lungs, po) of 519 ng/g, a concentration at 24 h ([5]; liver, ip) of 407 ng/g and a concentration at 2 h ([5]; lungs, ip) of 338 ng/g. For the same compound, the concentration at 8 h ([5]; lungs, ip) was 76.9 ng/g, the concentration at 2 h ([5]; lungs, po) was 5 ng/g and the concentration at 8 h ([5]; lungs, po) was 473 ng/g. The “body weight among groups at the end of treatment” value ([6]; PDS-0330 5mg/Kg and 10mg/Kg, SW620 and SW480^cld1 implanted mice) was “no statistically significant differences”, the “urea nitrogen (BUN) level” value ([6]; kidney tissue and plasma of treated mice) was “not affected” and the “aspartate transaminase (AST) levels” value ([6]; plasma and liver homogenate, day 25) was “not affected”. The “apoptosis in tumors (cleaved PARP, BclxL, survivin)” value ([7]; PDS-0330 5mg/Kg and 10mg/Kg) was “increase in apoptosis”, the “proliferation in tumors (Ki67)” value ([7]; PDS-0330 5mg/Kg and 10mg/Kg) was “reduced proliferation” and the “tumor volume and weight” value [7, 13] was “significant reduction”. The “potency in inducing cell death among I-6 analogs” value [8] was “most potent”, the “mouse behavior or weight” value ([9]; 24 hours after a single PO and IP injection (5 mg/kg), data not shown) was “no change” and the AUC(0-t) ([9]; ip) was 422 ng·h/mL. The CL/F ([9]; ip) was 245 mL/min/kg, the Cmax ([9]; ip) was 59.3 ng/mL and the Tmax ([9]; ip) was 2.8 h. For the same compound, the Vd/F ([9]; ip) was 126 L/kg, the half-life ([9]; ip) was 5.5 h and the AUC(0-inf) ([9]; ip, PDS-0330 IP 5mg/kg) was 442 ng·h/mL. It also gave an AUC(0-t) ([9]; po) of 53.4 ng·h/mL, a CL/F ([9]; po) of 1190 mL/min/kg and a Cmax ([9]; po) of 30.8 ng/mL. For the same compound, the Tmax ([9]; po) was 0.4 h, the Vd/F ([9]; po) was 1100 L/kg and the half-life ([9]; po) was 14.5 h. For the same compound, the AUC(0-inf) ([9]; po, PDS-0330 PO 5mg/kg) was 86 ng·h/mL, the resistance to anoikis (SW620 cells [10]) was “dramatically reduced the resistance to anoikis” and the cell invasion (SW620 cells [11]) was “significantly inhibited”. For the same compound, the “apoptosis in tumors (cleaved PARP, BclxL, survivin)” value (SW620 xenograft tumor; PDS-0330 5mg/Kg and 10mg/Kg) was “increase in apoptosis”, the “proliferation in tumors (Ki67)” value (SW620 xenograft tumor; PDS-0330 5mg/Kg and 10mg/Kg) was “reduced proliferation” and the “tumor volume and weight” value (SW620 xenograft tumor; [13]) was “significant reduction”. The “tumor volume, combination with 5-FU” value (SW620 xenograft tumor; PDS-0330 and 5-FU in combination vs either alone) was “substantial reduction”, the “impact on SW480 cells” value (SW480 cells) was “no significant impact” and the Kd (human claudin-19) was 157 µM and ≥ 100 µM. The EC50 (SW620 cells [12]; Homo sapiens, SW-620, 72 h, read-out: EC50, cell viability) was 9.3 µM, the “CI index, % cell survival in combination with 5-FU” value (SW620 cells [12]; PDS-0330 with 5-FU (5μM)) was < 1 and the “effect with oxaliplatin on cell survival” value (SW620 cells [12]; PDS-0330 with oxaliplatin (1μM)) was “synergistic effect”.

Source: publication PMC10824272 (Biomedicine & pharmacotherapy = Biomedecine & …, 2023)
